{"source": "paper PMC3177239", "about": "(The Biochemical journal, 2011)", "key": {"[1]": {"tested_on": "pig tracheal submucosal glands", "test": "Pig tracheal submucosal glands fluid secretion", "outline": "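Pig tracheas collected within 1 h postmortem into ice-cold Krebs-Ringer bicarbonate buffer (1 μM indomethacin) gassed with 95% O2/5% CO2. Serosal side bathed at 37 °C. Agents were diluted in warm gassed buffer and added serosally after basal secretion was recorded. Carbachol 10 μM was added at the end to confirm viability. Rate was taken as the volume-vs-time slope (R² > 0.8): 10-min basal, 25-min stimulated. 11 pigs, 11–43 glands, mean ± s.e.m.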"}, "[2]": {"tested_on": "cAMP levels in Calu-3 cells", "test": "Ratiometric FRET cAMP measurement", "type": "cell-based", "conditions": "CO-068 50 μM or FSK 10 μM added after baseline", "outline": "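Calu-3 cells were transiently transfected (Lipofectamine) with the CFP-EPAC-YFP sensor and grown on glass-bottom dishes. Cells were washed twice and held in HBSS, in the dark at room temperature, on an inverted microscope. After baseline, time-lapse images were taken every 1 min (100–300 ms exposure) with an EM-CCD camera. The background-subtracted CFP/FRET emission ratio came from 10–20 regions in 3–5 cells. n = 4–5 separate experiments, mean ± s.e.m.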"}}, "data": [{"smiles": "O=C(O)c1ccc(/C=C2\\SC(=S)N(c3cccc(C(F)(F)F)c3)C2=O)cc1", "note": "[CFTRinh-172]", "values": [{"measurement": "Effect on FSK-induced fluid secretion", "setting": "[1]; CFTRinh-172 50 μM plus FSK 10 μM", "result": "markedly inhibited"}]}, {"smiles": "C=C[C@@]1(C)CC(=O)[C@]2(O)[C@@]3(C)[C@@H](O)CCC(C)(C)[C@@H]3[C@H](O)[C@H](OC(C)=O)[C@@]2(C)O1", "note": "[FSK, forskolin]", "values": [{"measurement": "Increase in cAMP levels (CFP/FRET emission ratio)", "setting": "[2]", "result": 1.5, "unit": "fold"}, {"measurement": "Increase in mean fluid secretion rate compared to basal secretion rate", "setting": "[1]; FSK 10 μM or CO-068 50 μM, over 25 min", "result": 5, "unit": "fold"}]}]}
